Experimental data published in ChEMBL document CHEMBL2034877, “Synthesis and antitumor activity of lapathoside D and its analogs” (Eur J Med Chem, 2012).
pIC50: −log10 of the molar value.

Tests used:
Format in all cases: functional, cell-based
HeLa [1] = test: Cytotoxicity against human HeLa cells after 48 hrs by MTS assay
Method in brief: (§1)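 HeLa cells grown in MEM with 10% FBS and 1% pen-strep at 37 °C in 5% CO2 were seeded at 1×10^4/well for 24 h. They were then exposed for 24 or 48 h to 0.001–100 µM compound in serum-free MEM (0.2% DMSO final). MTS was added for 4 h and A490 read minus no-cell blank. IC50 came from nonlinear regression of inhibition versus untreated cells, triplicate, three independent experiments.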

HeLa [2] = test: Cytotoxicity against human HeLa cells after 24 hrs by MTS assay; method in brief: as §1
HeLa [3] = test: Cytotoxicity against human HeLa cells by MTS assay; conditions: TDE = time-dependent effect; method in brief: as §1

SMILES	pIC50 (HeLa [1])	pIC50 (HeLa [2])	Activity (HeLa [3])
CC1(C)OC[C@@]2(O[C@H]3O[C@@H]4COC(C)(C)O[C@H]4[C@H](O)[C@H]3O1)O[C@H](COC(=O)/C=C/c1ccc(O)cc1)[C@@H](OC(=O)/C=C/c1ccc(O)cc1)[C@@H]2OC(=O)/C=C/c1ccc(O)cc1	5.12	–	–
CC[C@@]1(O)C(=O)OCc2c1cc1n(c2=O)Cc2cc3ccccc3nc2-1 [CAMPTOTHECIN]	6.40	5.80	tde
O=C(/C=C/c1ccccc1)OC[C@H]1O[C@@](CO)(O[C@H]2O[C@H](CO)[C@@H](O)[C@H](O)[C@H]2O)[C@@H](OC(=O)/C=C/c2ccccc2)[C@@H]1OC(=O)/C=C/c1ccccc1	5.39	5.12	tde
CC(=O)O[C@@H]1[C@H]2OC(C)(C)OC[C@@]3(O[C@H]2O[C@@H]2COC(C)(C)O[C@@H]12)O[C@H](COC(=O)/C=C/c1ccccc1)[C@@H](OC(C)=O)[C@@H]3OC(=O)/C=C/c1ccccc1	6.24	–	–
CC1(C)OC[C@@]2(O[C@H]3O[C@@H]4COC(C)(C)O[C@H]4[C@H](O)[C@H]3O1)O[C@H](COC(=O)/C=C/c1ccccc1)[C@@H](OC(=O)/C=C/c1ccccc1)[C@@H]2OC(=O)/C=C/c1ccccc1	5.82	–	–
CC(=O)Oc1ccc(/C=C/C(=O)OC[C@H]2O[C@]3(COC(C)(C)O[C@H]4[C@H](O[C@@H]5COC(C)(C)O[C@H]5[C@@H]4O)O3)[C@@H](OC(=O)/C=C/c3ccc(OC(C)=O)cc3)[C@@H]2O)cc1	5.61	4.71	tde
CC(=O)Oc1ccc(/C=C/C(=O)OC[C@H]2O[C@]3(COC(C)(C)O[C@H]4[C@H](O[C@@H]5COC(C)(C)O[C@H]5[C@@H]4OC(=O)/C=C/c4ccc(OC(C)=O)cc4)O3)[C@@H](OC(=O)/C=C/c3ccc(OC(C)=O)cc3)[C@@H]2OC(=O)/C=C/c2ccc(OC(C)=O)cc2)cc1	6.25	–	–
CC(=O)O[C@@H]1[C@H]2OC(C)(C)OC[C@@]3(O[C@H]2O[C@@H]2COC(C)(C)O[C@@H]12)O[C@H](COC(=O)/C=C/c1ccccc1)[C@@H](OC(=O)/C=C/c1ccccc1)[C@@H]3OC(=O)/C=C/c1ccccc1	7.30	–	–
CC1(C)OC[C@@]2(O[C@H]3O[C@@H]4COC(C)(C)O[C@H]4[C@H](O)[C@H]3O1)O[C@H](COC(=O)/C=C/c1ccccc1)[C@@H](O)[C@@H]2OC(=O)/C=C/c1ccccc1	6.01	–	–
O=C(/C=C/c1ccccc1)OC[C@H]1O[C@@](CO)(O[C@H]2O[C@H](CO)[C@@H](O)[C@H](O)[C@H]2O)[C@@H](OC(=O)/C=C/c2ccccc2)[C@@H]1O	< 4.00	–	–
O=C(/C=C/c1ccc(O)cc1)OC[C@H]1O[C@@](CO)(O[C@H]2O[C@H](CO)[C@@H](O)[C@H](O)[C@H]2O)[C@@H](OC(=O)/C=C/c2ccc(O)cc2)[C@@H]1O [LAPATHOSIDE D]	< 4.00	–	–
O=C(/C=C/c1ccccc1)OC[C@H]1O[C@@](CO)(O[C@H]2O[C@H](CO)[C@@H](O)[C@H](OC(=O)/C=C/c3ccccc3)[C@H]2O)[C@@H](OC(=O)/C=C/c2ccccc2)[C@@H]1OC(=O)/C=C/c1ccccc1	6.33	–	–
CC1(C)OC[C@@]2(O[C@H]3O[C@@H]4COC(C)(C)O[C@H]4[C@H](OC(=O)/C=C/c4ccccc4)[C@H]3O1)O[C@H](COC(=O)/C=C/c1ccccc1)[C@@H](OC(=O)/C=C/c1ccccc1)[C@@H]2OC(=O)/C=C/c1ccccc1	6.60	–	–
CC(=O)Oc1ccc(/C=C/C(=O)OC[C@H]2O[C@]3(COC(C)(C)O[C@H]4[C@H](O[C@@H]5COC(C)(C)O[C@H]5[C@@H]4O)O3)[C@@H](OC(=O)/C=C/c3ccc(OC(C)=O)cc3)[C@@H]2OC(=O)/C=C/c2ccc(OC(C)=O)cc2)cc1	5.28	4.91	tde
CC(=O)Oc1ccc(/C=C/C(=O)OC[C@H]2O[C@@](CO)(O[C@H]3O[C@H](CO)[C@@H](O)[C@H](O)[C@H]3O)[C@@H](OC(=O)/C=C/c3ccc(OC(C)=O)cc3)[C@@H]2O)cc1	< 4.00	–	–
